From PubChem BioAssay
HSP90 inh: blocks HSP90-mediated luciferase refolding in reticulocyte lysate | Rabbit reticulocyte lysate, luciferase refolding luminescence, 3 h | inhibition, % at 5.6 µM | 0.91% of 290,000 active | AID 1789;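 active = inhibition above the screen-wide mean plus 3 SD, computed separately per campaign, cut at about 16% in these data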;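 also: 0% = DMSO wells and 100% = 60 µM geldanamycin wells; inhibitors lower the luminescence because luciferase stays unfolded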
SENP7 inh: inhibitors of human SENP7 protease; 1.5% of 330,000 active; recombinant SENP7, Z-RLRGG-aminoluciferin luminescence, 40 min; inhibition, % at 5 µM; Q9BQF6;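 active = inhibition above about 50% at the single test dose, limit read from the data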;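 also: plate controls were DMSO with enzyme for no effect and no enzyme buffer wells for full effect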
SENP8 block-1: inhibitors of human SENP8 protease | Q96LD8 | purified SENP8, Z-RLRGG-aminoluciferin cleavage, luminescence | inhibition, % at 10 µM | 1.2% of 330,000 active; in the data active = inhibition above about 50%
Target sequence (Q96LD8 whole entry, looked up): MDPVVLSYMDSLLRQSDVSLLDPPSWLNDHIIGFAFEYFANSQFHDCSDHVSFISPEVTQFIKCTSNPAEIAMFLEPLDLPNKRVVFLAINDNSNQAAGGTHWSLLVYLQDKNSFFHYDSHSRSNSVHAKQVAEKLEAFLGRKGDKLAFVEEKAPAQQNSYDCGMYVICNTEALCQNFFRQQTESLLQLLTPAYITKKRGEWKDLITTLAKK
SENP8 block-2: inhibitors of human SENP8 protease; recombinant SENP8, Nedd8 substrate fluorescence; inhibition, % at 20 µM; 0.64% of 360,000 active; in the data active = inhibition mostly above about 40%, no sharp cut-off; inactive = mostly below about 27%
SENP1 inh: SENP1 (human) catalytic domain inhibition. Q9P0U3. inhibition, % at 10 µM. 0.21% of 360,000 active. recombinant SENP1 catalytic domain, CyPet-SUMO1-YPet FRET cleavage;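 active = inhibition at least 30% at 10 µM, raw YFP signal under a set limit, fluorescence ratio 0.5 to 1.5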;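 also: 0% = enzyme with DMSO and 100% = no enzyme wells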
Target sequence (Q9P0U3 419-644 limits assumed): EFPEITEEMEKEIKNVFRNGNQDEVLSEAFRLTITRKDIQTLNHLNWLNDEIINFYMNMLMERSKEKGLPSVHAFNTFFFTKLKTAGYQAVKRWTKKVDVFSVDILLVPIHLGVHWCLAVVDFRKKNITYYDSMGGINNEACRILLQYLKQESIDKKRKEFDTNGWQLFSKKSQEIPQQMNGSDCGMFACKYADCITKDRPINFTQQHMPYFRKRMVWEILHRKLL
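system = hSENP1 catalytic domain, recombinant | reagent = SFCypet-SUMO1-SFYpet substrate at 25 nM | doses = one dose per compound, 10 µM, 0.5% DMSO | incubation = enzyme reaction for 50 min at room temperature, dark | measured by = FRET, CFP and YFP emission | controls = no-enzyme low, enzyme-DMSO high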
SENP6 inh: inhibitors of human SENP6 protease; Q9GZR1; Recombinant SENP6 catalytic domain, aminoluciferin luminescence; inhibition, % at 10 µM; 1.8% of 330,000 active;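 active = inhibition above about 50% at the single tested dose, limit read from the data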;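 also: plate controls were DMSO wells with enzyme for no effect and DMSO wells lacking enzyme for full effect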
The depositor's hits bear a star; nt = no result shown. Shown are actives, neighbours in structure and some others; about 2.9% of the full set was active somewhere.

SMILES	HSP90 inh	SENP7 inh	SENP8 block-1	SENP8 block-2	SENP1 inh	SENP6 inh
COc1ccc2noc3c2c1C(=O)c1ccccc1-3	nt	57*	80*	105*	-38	87*
COc1ccc(CN=Cc2[nH]c3ccc(Br)c(Cl)c3c2O)cc1	1	0	6	49*	-38	-2
COc1ccc(C(=O)/C=C/c2ccc(N3CCCCC3)c([N+](=O)[O-])c2)c(OC)c1	0	nt	nt	41*	1	nt
COc1ccc(/C=N\n2nnc3ccccc32)cc1	29*	90*	94*	-6	2	97*
CC(C)NC(=O)c1sc(=S)n2c1[nH]c(=O)c1ccc(C(=O)NCCc3ccc(Cl)cc3)cc12	1	0	33	4	49*	42
O=c1cc(N2CCCCCC2)[nH]c(=O)n1-c1ccc(Cl)cc1	7	2	3	15	0	-6
O=C(Cn1nnc(-c2ccccc2)n1)N/N=C/c1cccc([N+](=O)[O-])c1O	-1	5	6	27*	5	-7
Cc1cccc(NC(=S)N=Nc2c(O)[nH]c3ccccc23)c1	0	6	3	42*	7	-3
CCCCC[n+]1ccn(-c2nc3ccccc3nc2[N-]S(=O)(=O)c2ccc(C)cc2)c1	4	1	1	-483	-21	0
CCOC(=O)C1CCN(C(=O)c2c(C)oc3c2C(=O)c2ccccc2C3=O)CC1	6	22	15	60*	6	47
COc1ccc(S(=O)(=O)/N=C2\C=C(Nc3ccc(O)cc3)C(=O)c3ccccc32)cc1	96*	87*	95*	90*	2	93*
Cc1ccc(N=Nc2c(=O)[nH]n3c(C)cc(C)nc23)cc1	3	-10	-10	49*	5	-15
CCOC(=O)CCC(NC(=O)c1ccc(Nc2nc3ccccc3nc2C(=O)OCC)cc1)C(=O)OCC (stereo not given)	nt	nt	nt	16	3	nt
CCC(=O)Nc1ccc2c(c1)ncn2-c1ccc(C)cc1	-4	3	-7	3	1	-27
Nc1nc2ccccc2[nH]1	1	-1	3	17	-5	-17
Cn1c(=O)[nH]c(=O)c2c1nc(N/N=C/C(Br)=C/c1ccccc1)n2CCO	-1	-4	-6	-38	4	-18
O=C(N/N=C/c1ccncc1)c1cccc(N/N=C/c2ccncc2)c1	11	-1	-13	2	1	0
COc1ccc(CN2CCCC2C(=O)Nc2ccc(OC)c(OC)c2)cc1OC (stereo not given)	4	64*	-3	-4	3	-19
CCOC(=O)c1sc(NC(=O)CSc2nnnn2-c2ccccc2)nc1C	-2	1	-6	23	-2	-17
O=C(Cc1ccccc1)N/N=C/c1cc(Br)cc(Br)c1O	16*	-1	-4	-207	-26	-19
COCC(=O)Nc1ccc(OC)c(Cl)c1	-2	2	1	6	2	3
Cc1cc(NC(=O)c2cc3cccc([N+](=O)[O-])c3[nH]2)ccc1F	-1	77*	61*	12	2	73*
CCCCC(=Nc1ccc(N)cc1)C1=C(O)C(C(=O)OC)C(C)(C)CC1=O (stereo not given)	5	6	-2	54*	48*	14
NC(=O)CSc1nc(-c2ccccc2)nc2c1CCCC2	0	-8	3	-3	0	3
COc1ccccc1-c1cccc([C@@H]2C[C@H]3[C@H](CON3C)CN2C(=O)CCc2ccccc2)c1	nt	nt	nt	4	-2	nt
SMILES	HSP90 inh	SENP7 inh	SENP8 block-1	SENP8 block-2	SENP1 inh	SENP6 inh
C[C@@](Cc1ccc(O)c(O)c1)(NN)C(=O)O	3	nt	nt	39*	1	nt
COc1cc(/C=C2\SC(=S)N(NC(=O)c3ccncc3)C2=O)ccc1O	1	11	6	33	49*	4
O=[N+]([O-])c1ccccc1/C=N/Nc1nccnc1Cl	-2	34	22	15	2	23
CCCC(=O)Nc1nc2ccc(C(=O)OCC)cc2s1	7	-7	1	-4	-11	-1
COc1ccc(-c2nnc(SCC(=O)Nc3cc(C)on3)o2)cc1	-1	10	3	10	0	-1
C[C@@H]1Cc2c(O)c(O)cc(O)c2C(=O)O1	nt	1	3	44*	-4	-2
CCN(CC)c1ccc(NC(=O)CSc2ccsc2[N+](=O)[O-])c(C)c1	3	6	3	46*	3	7
O=c1c(=NNc2ccccc2Cl)c(=O)c2ccccc12	26*	nt	nt	40*	15	nt
CC1Nc2ccccc2C(=O)N1NC(=O)c1ccc(Br)cc1 (stereo not given)	-5	-9	-11	8	0	-12
